Series [1] relates to P-glycoprotein. Kind of series: Permeability assessed as human P-glycoprotein-mediated transport of basolateral to apical side in pig LLC-PK1 cells by measuring nontransporter-related passive membrane permeability by Transwell experiment/liquid scintillation counting. The series is classed as ADME, cell-based. The conditions noted are these: read-out: permeability.
The target of series [2] is T1, Solute carrier organic anion transporter family member 1B3 (Homo sapiens, UniProt Q9NPD5).
T1 sequence (Q9NPD5 whole entry): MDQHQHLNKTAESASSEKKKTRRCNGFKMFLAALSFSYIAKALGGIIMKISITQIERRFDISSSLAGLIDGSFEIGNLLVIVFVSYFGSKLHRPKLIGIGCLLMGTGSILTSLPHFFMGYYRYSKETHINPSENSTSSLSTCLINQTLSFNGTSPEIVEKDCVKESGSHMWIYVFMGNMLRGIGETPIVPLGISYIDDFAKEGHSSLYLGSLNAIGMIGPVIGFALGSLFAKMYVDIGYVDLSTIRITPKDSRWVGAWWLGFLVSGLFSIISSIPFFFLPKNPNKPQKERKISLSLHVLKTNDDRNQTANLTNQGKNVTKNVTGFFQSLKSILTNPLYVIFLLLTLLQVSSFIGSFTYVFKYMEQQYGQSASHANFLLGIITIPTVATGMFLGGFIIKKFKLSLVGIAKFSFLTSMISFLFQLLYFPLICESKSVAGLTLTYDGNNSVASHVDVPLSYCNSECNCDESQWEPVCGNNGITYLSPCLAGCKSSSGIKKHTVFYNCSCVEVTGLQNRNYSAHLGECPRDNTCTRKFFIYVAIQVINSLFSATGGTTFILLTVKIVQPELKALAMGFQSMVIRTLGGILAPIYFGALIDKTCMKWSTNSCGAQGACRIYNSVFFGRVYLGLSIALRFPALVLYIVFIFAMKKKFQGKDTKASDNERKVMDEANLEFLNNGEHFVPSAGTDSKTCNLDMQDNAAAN
Briefly: Inhibition of OATP1B3 (unknown origin) expressed in HEK293 cells assessed as reduction of [3H]CCK8 substrate uptake at 100 uM by liquid scintillation counting. The series is classed as ADME, cell-based. Conditions: hek293, 100 µM. The procedure, abridged:
(§1)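 HEK293 cells transiently transfected with OAT, OATP or OCT plasmid (FuGENE6; 24 h, then 24 h more with sodium butyrate), or stable OCTN1/OCTN2 lines; vector-transfected cells as control. Washed, preincubated 15–60 min at 37 °C in modified Krebs-Henseleit/25 mM HEPES buffer. Uptake of radiolabelled substrate, 100 µM inhibitor. Cells lysed in NaOH and counted by scintillation; counts normalised to medium radioactivity and Lowry protein; vector uptake subtracted.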

Series [3] concerns the target T2, Broad substrate specificity ATP-binding cassette transporter ABCG2 (Homo sapiens, UniProt Q9UNQ0).
T2 sequence (Q9UNQ0 whole entry): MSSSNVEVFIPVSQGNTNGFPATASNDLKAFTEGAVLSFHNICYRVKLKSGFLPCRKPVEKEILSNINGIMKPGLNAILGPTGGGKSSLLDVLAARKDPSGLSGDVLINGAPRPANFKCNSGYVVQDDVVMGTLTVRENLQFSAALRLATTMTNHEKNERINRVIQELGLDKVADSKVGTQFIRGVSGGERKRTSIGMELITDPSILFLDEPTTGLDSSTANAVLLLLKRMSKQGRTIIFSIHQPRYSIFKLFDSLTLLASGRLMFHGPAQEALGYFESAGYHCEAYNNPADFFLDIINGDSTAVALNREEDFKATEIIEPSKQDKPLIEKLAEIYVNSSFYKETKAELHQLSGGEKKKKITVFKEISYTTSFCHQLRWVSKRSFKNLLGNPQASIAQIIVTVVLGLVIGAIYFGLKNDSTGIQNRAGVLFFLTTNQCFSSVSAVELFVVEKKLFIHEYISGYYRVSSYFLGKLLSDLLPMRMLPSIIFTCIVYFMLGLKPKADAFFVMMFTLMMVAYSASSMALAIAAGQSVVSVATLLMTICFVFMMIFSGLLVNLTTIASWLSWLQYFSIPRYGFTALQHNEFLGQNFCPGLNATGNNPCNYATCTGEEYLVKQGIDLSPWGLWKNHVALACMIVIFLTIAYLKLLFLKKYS
Briefly: Inhibition of human BCRP expressed in MDCK2 cells assessed as reduction of [3H]E-sul substrate transport up to 100 uM by liquid scintillation counting. The format is ADME, cell-based. The conditions noted are these: mdck-ii. The procedure, abridged:
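Membrane vesicles made from MDCKII cells expressing BCRP or MRP2, and from parental cells (1 μg/μL protein). Run in Tris-sucrose buffer, pH 7.4, with 10 mM MgCl2, creatine phosphokinase and ATP, or AMP as control. Substrates: 0.035 μM [3H]E-sul for BCRP, 2 min; 0.033 μM [3H]E217βG for MRP2, 5 min; both at 37 °C. Stopped ice-cold, filtered, and counted by scintillation.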

In a further series the target is T3, OCTN2 (Homo sapiens, UniProt O76082).
T3 sequence (O76082 whole entry): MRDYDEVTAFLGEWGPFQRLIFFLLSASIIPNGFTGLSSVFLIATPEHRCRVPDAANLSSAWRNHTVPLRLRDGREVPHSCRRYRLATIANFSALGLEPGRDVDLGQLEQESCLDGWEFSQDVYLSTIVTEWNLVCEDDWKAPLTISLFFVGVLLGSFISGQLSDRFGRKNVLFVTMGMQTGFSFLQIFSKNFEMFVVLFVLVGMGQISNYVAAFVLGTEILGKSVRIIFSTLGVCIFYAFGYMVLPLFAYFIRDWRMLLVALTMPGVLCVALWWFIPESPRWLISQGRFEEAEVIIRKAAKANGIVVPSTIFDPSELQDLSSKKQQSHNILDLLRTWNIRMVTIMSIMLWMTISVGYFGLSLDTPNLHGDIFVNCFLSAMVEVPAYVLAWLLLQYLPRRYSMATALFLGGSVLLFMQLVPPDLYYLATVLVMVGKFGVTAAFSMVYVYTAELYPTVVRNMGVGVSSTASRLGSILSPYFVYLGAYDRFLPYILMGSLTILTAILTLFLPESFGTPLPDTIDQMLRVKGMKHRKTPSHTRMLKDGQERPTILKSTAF
Kind of series: Inhibition of OCTN2 (unknown origin) expressed in HEK293 cells assessed as reduction of [3H]carnitine substrate uptake at 100 uM by liquid scintillation counting. The format is cell-based. Conditions: HEK293 cells expressing OCTN2, probe [3H]carnitine. The procedure, abridged: as §1

In series [4] the test system is P-glycoprotein. Kind of series: Permeability assessed as human P-glycoprotein-mediated active membrane transport by measuring basolateral to apical side expressed in pig LLC-PK1 cells by Transwell experiment/liquid scintillation counting. The series is classed as ADME, cell-based. Conditions: read-out: permeability.

Results on 1 molecule are retold here after ChEMBL document CHEMBL3525903 (Drug Metab Dispos, 2013).

The inhibition is the relative decrease from the control value, in per cent.

As to `CC#CCn1c(N2CCC[C@@H](N)C2)nc2c1c(=O)n(Cc1nc(C)c3ccccc3n1)c(=O)n2C` [LINAGLIPTIN], the Papp B→A with P-glycoprotein [1] is 14.7 ×10⁻⁶ cm/s; in the series on P-glycoprotein [4], 27.4 ×10⁻⁶ cm/s. The “inhibition (INH)” value is on record as 3.39% in series [2] and 24.7% in series [3]. Moreover, on OCTN2, the inhibition at 100 µM worked out at 15.5%.
